SIAE inh – inhibitors of human sialic acid acetylesterase SIAE | inhibition, % at 9.66 µM | 370,000 tested, 0.69% active | SIAE FP-Rh probe binding, fluorescence polarization | Q9HAT2;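 active = inhibition above a cutoff: mean of compounds within the control limits plus 3 SD of those, cut at about 17% in these data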;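 note: 0% = plate median of compound wells and 100% = probe without SIAE protein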
HTRA1 inh – HTRA1 (human) protease inhibition; Q92743; recombinant HTRA1, FP-rhodamine activity-based probe, fluorescence polarization; inhibition, % at 5.96 µM; 340,000 tested, 0.5% active; in the data active = inhibition above about 36%;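 note: 0% = enzyme with DMSO and 100% = wells lacking enzyme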
DDE Tn7 FP inh – DD(E)-Tn7 binding inhibition, primary FP screen; FP displacement of FITC-Tn7 peptide from fibrin DD(E); 0% = median of compound wells per plate; inhibition, % at 8.3 µM; 370,000 tested, 0.13% active;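 active = inhibition above the mean of compounds falling within the control limits plus 3 SD of them, cut at about 14% in these data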;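 note: 0% = plate median of compound wells and 100% = 10 µM Aha-Tn7 peptide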
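assay system = human clot-derived fibrin DD(E) complex | quantity = Fibrin-DD(E) at 2 µM final | timing = 10 min preincubation, 3 h with tracer, room temperature | signal = fluorescence polarization | measure = percent inhibition | benchmarks = high control wells with 10 µM unlabelled Aha-Tn7 peptide (full inhibition) | replicates = singlicate testing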
ABHD4 inh – inhibits mouse alpha/beta hydrolase domain 4; Q8VD66; purified mABHD4, FP-Rh probe fluorescence polarization; inhibition, % at 8.92 µM; 370,000 tested, 0.54% active;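 active = inhibition exceeding the mean over every tested compound plus 3 SD, cut at about 30% in these data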;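 note: 0% = plate median of compound wells and 100% = S159A mutant with DMSO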
Target sequence (Q8VD66 whole entry, looked up, the tested form may be a part): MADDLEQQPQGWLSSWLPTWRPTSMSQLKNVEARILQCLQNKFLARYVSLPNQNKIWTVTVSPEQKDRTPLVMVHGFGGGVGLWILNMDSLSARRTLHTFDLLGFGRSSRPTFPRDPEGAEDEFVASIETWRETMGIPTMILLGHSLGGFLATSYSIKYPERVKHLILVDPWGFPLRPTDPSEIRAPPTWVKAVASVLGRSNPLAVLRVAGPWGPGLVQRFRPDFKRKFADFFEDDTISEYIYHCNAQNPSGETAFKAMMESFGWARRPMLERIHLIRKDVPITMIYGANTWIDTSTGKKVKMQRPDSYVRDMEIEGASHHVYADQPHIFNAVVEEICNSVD
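Assay system: wild-type mouse ABHD4 protein; compound: single nominal dose of 8.92 µM, 0.89% DMSO final; schedule: 45 min + 60 min at 25 °C; measured by: FP readout, ex 525 nm / em 598 nm; evaluation: % inhibition of FP-Rh probe binding versus controls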
TCR CD3 inh – human TCR-CD3 binding inhibition; AID 651800; TAMRA-labeled TCR probe fluorescence, biochemical; inhibition, % at 9.4 µM; 360,000 tested, 0.37% active; in the data active = inhibition above about 19%;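 note: recombinant mutant TCR 2C K166C tagged with TAMRA read by polarization; 0% = receptor in buffer alone and 100% = receptor with positive control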
DDE Tn6 FP inh – DD(E)-Tn6 binding inhibition, primary FP screen; Fibrin DD(E) TRITC-Tn6 fluorescence polarization displacement; inhibition, % at 8.3 µM; 370,000 tested, 0.21% active;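 active = inhibition above a per-campaign cutoff: mean of compounds within control limits plus 3 SD, cut at about 15% in these data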;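 note: 0% = median of all compound wells on the plate and 100% = blocking peptide control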
SIAE inh conf – human SIAE inhibition, confirmation; shares compounds with SIAE inh; SIAE FP-Rh activity-based probe, fluorescence polarization; inhibition, % at 9.66 µM; 2,300 tested, 13% active; AID 1117263;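 active = mean inhibition of the replicates above the hit cutoff set in the primary screen, cut at about 17% in these data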;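 note: 0% = SIAE with DMSO and probe and 100% = probe without SIAE; inhibitors lower polarization as more probe stays unbound to SIAE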
Starred values were filed as active, the others as inactive; . = not tested or not shown. Shown are actives, neighbours in structure and some others; about 1.8% of the full set was active somewhere.

SMILES	SIAE inh	HTRA1 inh	DDE Tn7 FP inh	ABHD4 inh	TCR CD3 inh	DDE Tn6 FP inh	SIAE inh conf
Cc1[nH]c2ccccc2c1/C=N/NC(=S)NC(C)C	20.0*	16.7	0.7	9.6	-2.3	3.9	14.2
COc1ccc(S[C@]2(C(=O)N3CCN(c4ncccn4)CC3)CC(=O)N(C(=O)c3ccccc3)[C@@H]2c2ccc(OC)cc2)cc1	-3.3	.	4.1	-0.9	.	1.9	.
CNC(=O)CSc1nc2c([nH]c3ccccc32)c(=O)n1CCOC	-1.1	3.4	3.6	3.0	-3.8	3.5	.
CCN1CCN(c2ccc(S(=O)(=O)N3CCCCC3)cc2NC(=O)c2cccc(OC(F)F)c2)CC1	20.5*	-16.7	-0.9	4.8	-3.6	-4.1	7.0
CCOC(=O)Cn1cc(CN2C(C(=O)OC)CN(C3CCCC3)CCS2(=O)=O)nn1 (configuration not stated)	7.0	.	-7.3	-5.0	.	-3.8	.
Cc1ccc(-c2nc3ncccn3c2NC(=O)Nc2ccc(F)cc2)cc1	11.1	.	2.2	-6.2	.	0.7	.
O=C(O)Cc1c[nH]c2ccccc12	-1.3	2.9	0.4	1.2	1.5	0.8	.
O=C(NCc1ccccc1)[C@H]1CCCN1C(=O)[C@H]1CCCN1C(=O)c1ccc(F)c(F)c1	18.2*	.	12.5	-1.4	6.7	-5.0	-0.9
Cc1cc(Br)cn2c(Cc3ccsc3)c(-c3ccccc3)nc12	13.7	.	2.8	23.1	10.1	9.3	.
CCN(CC)S(=O)(=O)c1cc(Br)ccc1OC	17.7*	7.3	-3.8	-4.5	-5.2	5.8	1.5
CC1=CC(C)(C)Nc2ccc(OC(=O)CN3C(=O)c4cccc5cccc(c45)C3=O)cc21	18.7*	24.0	-1.6	13.2	2.2	-1.2	0.9
NNc1nc2ccc(Cl)cc2s1	23.0*	19.0	11.3	-1.9	0.7	-2.9	0.6
O=C(NCCO)c1cccc(Nc2nc(-c3ccccc3)c3cc(Cl)ccc3n2)c1	21.3*	-59.1	8.1	-14.5	2.1	-2.5	-29.2
COc1ccc(C(=O)NCCn2ccc3ccccc32)cc1OC	21.6*	-5.8	1.1	1.8	-0.8	2.9	0.0
O=C(O)C1C2C=CC(C2)C1C(=O)NCCc1cccc(Cl)c1 (configuration not stated)	22.3*	1.7	-1.7	-1.8	-8.2	-2.6	-8.9
COc1ccc(O)c(/C=N/NC(=S)NCCc2ccccc2)c1	18.3*	25.9	-0.7	7.0	9.0	-6.6	9.0
COc1ccc(OC)c(S(=O)(=O)n2c(CN3CCOCC3)nc3ccccc32)c1	-2.7	.	-3.5	1.1	.	1.2	.
Fc1ccc(CC2CCN(c3ncnc4sccc34)CC2)cc1	-3.4	.	-6.7	-6.9	.	2.1	.
CCOC(=O)c1c(/N=C/C2=C(O)CCCC2=O)sc(C)c1C	18.0*	-3.5	6.8	-13.4	-2.5	4.5	2.2
COc1ccc(OC)c2c1C(=O)C(Cl)=C(Cl)C2=O	10.4	-0.3	0.3	23.8	-3.8	-3.1	.
CC1=CC2C3C(=O)N(c4ccccc4)C(=O)C3C1C(=O)C2(O)C(C)C (configuration not stated)	0.1	.	4.3	5.5	-5.9	-1.2	.
O=S(=O)(NC1CCCc2ccccc21)c1cnc[nH]1 (configuration not stated)	26.3*	3.0	-1.3	-3.3	-2.1	1.1	-3.0
COc1ccc(OC)c(N/C(C)=C/C(=O)c2ccccc2)c1	7.1	6.8	-3.3	0.5	4.2	1.8	.
O=C(c1ccccc1)c1ccncc1	28.0*	12.0	1.5	-5.4	-1.2	-5.4	3.8
Cc1occc1C(=O)NCCCCNC(=O)c1ccoc1C	5.3	9.2	6.0	-4.3	6.7	0.7	.
SMILES	SIAE inh	HTRA1 inh	DDE Tn7 FP inh	ABHD4 inh	TCR CD3 inh	DDE Tn6 FP inh	SIAE inh conf
Cc1occc1C(=O)NNC(=O)Nc1ccc(F)cc1F	-1.6	-1.5	-1.1	-0.1	2.1	1.8	.
CCCCNS(=O)(=O)/C=C/c1ccc(F)cc1CNC(=O)OC(C)(C)C	2.9	.	8.5	-3.1	.	4.0	.
COc1ccc(OC)c(C(=O)CSc2nnc(SCc3cccc4ccccc34)s2)c1	-1.6	.	2.3	2.0	.	-5.0	.
O=S1(=O)c2ccc(N3CCN(Cc4ccccc4F)CC3)cc2Oc2ccccc2CN1Cc1cn(Cc2ccc(C(F)(F)F)cc2)nn1	-0.7	.	4.8	-5.4	.	-11.2	.
CC(C#N)(NC(=O)CN1CCN(S(=O)(=O)c2ccccc2C#N)CC1)C1CC1 (configuration not stated)	19.5*	6.6	-1.7	-0.7	1.3	11.2	-1.4
O=C(OCC#CCSc1nnc(-c2cc3ccccc3cc2O)o1)c1ccc(F)cc1	-2.6	.	5.2	-5.7	.	-0.3	.
Nc1nc2ccccc2[nH]1	-2.9	2.1	-1.2	3.7	2.7	-11.9	.
COc1ccc(COc2cc(-c3cccc(OC)c3)nc3ccc(NC(=O)c4ccc(OC)cc4)cc23)cc1	-55.8	-81.1	-0.6	-8.5	6.8	-3.2	.
O=C(OCc1cn(Cc2ccc(F)c(F)c2)nn1)N1CCOCC1	-3.1	.	0.8	3.4	.	-0.6	.
O=C(O)CSc1c2c(nc3cc(C(=O)N4CCOCC4)ccc13)CCCC2	27.2*	3.3	-2.5	4.8	11.7	-2.9	4.7
Cc1[nH]c2ccccc2c1/C=N/NC(=O)C1CC1(c1ccccc1)c1ccccc1 (configuration not stated)	27.0*	-0.1	-8.9	-2.2	-5.6	-15.4	2.2
CCOC(=O)/C(=C\c1c[nH]c2ccccc12)NC(C)=O	17.8*	1.6	1.5	5.0	-8.6	-0.7	4.2
O=C(NCCCN1CCOCC1)C1Nc2ccc(OC(F)(F)F)cc2C2C=CCC12 (configuration not stated)	12.8	28.5	0.9	13.9	-2.0	-0.4	.
O=C(Nc1c(-c2ccc(F)cc2)nc2ncccn12)C1CC1	1.6	.	-4.3	0.9	.	4.4	.
Cc1ccc(S(=O)(=O)N(C)c2ccccc2C(=O)N2CCCC2)cc1	17.2*	4.7	1.5	3.9	1.9	5.8	5.4
COc1ccc(/C=C2\N=C3CCCCCN3C2=O)cc1OC	110.2*	11.2	-7.0	-2.3	-1.6	-10.9	4.7
O=C(CCc1nc(-c2ccccc2F)no1)NCCc1ccc(F)cc1	6.7	.	8.7	0.3	.	6.3	.
COc1ccc(NC(=S)NNC(=O)c2cccs2)cc1	17.8*	-0.1	2.9	10.4	-3.7	1.6	1.3

Assay outcomes: PubChem, The Scripps Research Institute Molecular Screening Center
